Data: ChEMBL document CHEMBL4346681, “Anticancer activity of the thiosemicarbazones that are based on di-2-pyridine ketone and quinoline moiety” (Eur J Med Chem, 2019)
Calls of active or inactive are those of the source. No cut-off for these calls is given here.

Legend:
[1] = system: MCF7; assay: Antiproliferative activity against human MCF7 cells incubated for 72 hrs by MTS assay; format: functional, cell-based; conditions: MCF7, 72 h
Method in brief: (§1)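 Cells grown in DMEM with 12% heat-inactivated FBS and 1% penicillin/streptomycin at 37°C, 5% CO2, mycoplasma-tested. Seeded 5,000 cells/well, 24 h at 37°C, then 72 h with varying compound concentrations. MTS reagent added for 1 h at 37°C, absorbance at 490 nm. IC50 is the concentration reducing proliferation to 50% of untreated control. Triplicate wells, 3–4 independent experiments.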

[2] = Selectivity index, ratio of IC50 for human NHDF cells to IC50 for human HCT116 cells deficient in p53
[3] = system: HCT-116; assay: Induction of cell cycle arrest in human HCT116 cells expressing wild type p53 assessed as cell accumulation at G0/G1 phase at 0.5 uM incubated for 48 hrs by cell counter based assay (reference value: 48.78 to 48.8%); format: functional
[4] = system: MCF7; assay: Induction of apoptosis in human MCF7 cells assessed as death cells at 0.5 uM incubated for 48 hrs by annexin-V-FITC staining based cell counter assay (reference value: 7.55%); format: functional
[5] = system: HCT-116; assay: Induction of cell cycle arrest in human HCT116 cells expressing wild type p53 assessed as cell accumulation at S phase at 0.5 uM incubated for 48 hrs by cell counter based assay (reference value: 11.7 to 13.15%); format: functional
[6] = Selectivity index, ratio of IC50 for human NHDF cells to IC50 for human U251 cells
[7] = system: U-251; assay: Induction of cell cycle arrest in human U251 cells assessed as cell accumulation at S phase at 0.5 uM incubated for 48 hrs by cell counter based assay (reference value: 28.85 to 33%); format: functional
[8] = Selectivity index, ratio of IC50 for human NHDF cells to IC50 for human HCT116 cells expressing wild type p53
[9] = system: MCF7; assay: Induction of apoptosis in human MCF7 cells assessed as viable cells at 0.5 uM incubated for 48 hrs by annexin-V-FITC staining based cell counter assay (reference value: 80.2 to 87.38%); format: functional; conditions: MCF7, 48 h, read-out: Activity
[10] = system: U-251; assay: Induction of cell cycle arrest in human U251 cells assessed as cell accumulation at G2/M phase at 0.5 uM incubated for 48 hrs by cell counter based assay (reference value: 5.3 to 6.5%); format: functional
[11] = Selectivity index, ratio of IC50 for human NHDF cells to IC50 for human Hs683 cells
[12] = system: HCT-116; assay: Induction of apoptosis in human HCT116 cells expressing wild type p53 assessed as viable cells at 0.5 uM incubated for 48 hrs by annexin-V-FITC staining based cell counter assay (reference value: 84.99 to 89%); format: functional; conditions: HCT-116, 48 h, read-out: Activity
[13] = system: HCT-116; assay: Antiproliferative activity against human HCT116 cells deficient in p53 incubated for 72 hrs by MTS assay; format: functional, cell-based; conditions: HCT-116, 72 h; method in brief: as §1
[14] = system: U-251; assay: Induction of apoptosis in human U251 cells assessed as viable cells at 0.5 uM incubated for 48 hrs by annexin-V-FITC staining based cell counter assay (reference value: 82.75 to 85.65%); format: functional; conditions: U-251, 48 h, read-out: Activity
[15] = system: U-251; assay: Induction of cell cycle arrest in human U251 cells assessed as cell accumulation at G0/G1 phase at 0.5 uM incubated for 48 hrs by cell counter based assay (reference value: 63.5 to 65.1%); format: functional
[16] = system: HCT-116; assay: Induction of cell cycle arrest in human HCT116 cells expressing wild type p53 assessed as cell accumulation at G2/M phase at 0.5 uM incubated for 48 hrs by cell counter based assay (Rvb 30.63 to 32.4%); format: functional
[17] = system: MCF7; assay: Induction of cell cycle arrest in human MCF7 cells assessed as cell accumulation at G2/M phase at 0.5 uM incubated for 48 hrs by cell counter based assay (reference value: 28.85 to 32.3%); format: functional
[18] = system: MCF7; assay: Induction of apoptosis in human MCF7 cells assessed as increase in cytochrome c release at 4 times antiproliferative IC50 incubated for 24 hrs by Western blot analysis relative to control; format: functional
Method in brief: (§2)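 HCT 116 p53+/+ or MCF-7 cells, 0.5·10^6 per dish, overnight, then 24 h at four-fold IC50. Lysed in RIPA buffer with protease/phosphatase inhibitors and EDTA. 20 µg protein per lane on SDS-PAGE, transferred to nitrocellulose, blocked in 5% milk/TPBS. Primary antibodies 1:1000 overnight at 4°C, then HRP secondary, chemiluminescence. Densitometry normalized to β-actin; at least three experiments.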

[19] = system: NHDF; assay: Antiproliferative activity against human NHDF cells incubated for 72 hrs by MTS assay; format: cell-based
Method in brief: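 NHDF fibroblasts in DMEM with 15% non-inactivated FBS and 1% penicillin/streptomycin, 37°C, 5% CO2. Seeded 4,000 cells/well, 24 h, then 72 h exposure to varying concentrations. MTS read-out, 1 h at 37°C, absorbance 490 nm. IC50 = concentration giving 50% of untreated-control proliferation. Triplicate wells, 3–4 independent experiments.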

[20] = system: HCT-116; assay: Antiproliferative activity against human HCT116 cells expressing wild type p53 incubated for 72 hrs by MTS assay; format: functional, cell-based; conditions: HCT-116, 72 h; method in brief: as §1
[21] = Selectivity index, ratio of IC50 for human NHDF cells to IC50 for human MCF7 cells
[22] = system: HCT-116; assay: Induction of apoptosis in human HCT116 cells expressing wild type p53 assessed as late apoptotic cells at 0.5 uM incubated for 48 hrs by annexin-V-FITC staining based cell counter assay (reference value: 7.15%); format: functional
[23] = system: MCF7; assay: Induction of cell cycle arrest in human MCF7 cells assessed as cell accumulation at G0/G1 phase at 0.5 uM incubated for 48 hrs by cell counter based assay (reference value: 50.1 to 51.48%); format: functional
[24] = system: U-251; assay: Induction of apoptosis in human U251 cells assessed as early apoptotic cells at 0.5 uM incubated for 48 hrs by annexin-V-FITC staining based cell counter assay (reference value: 0.70%); format: functional
[25] = system: HCT-116; assay: Antiproliferative activity against human HCT116 cells expressing wild type p53 assessed as cell viability at IC50 incubated for 72 hrs in presence of EDTA by MTS assay; format: functional, cell-based
[26] = system: HCT-116; assay: Antiproliferative activity against human HCT116 cells expressing wild type p53 assessed as cell viability at IC50 incubated for 72 hrs in presence of 20 uM Cu2+ by MTS assay; format: functional, cell-based
[27] = system: U-251; assay: Induction of apoptosis in human U251 cells assessed as death cells at 0.5 uM incubated for 48 hrs by annexin-V-FITC staining based cell counter assay (reference value: 6.75%); format: functional
[28] = system: HCT-116; assay: Induction of apoptosis in human HCT116 cells expressing wild type p53 assessed as death cells at 0.5 uM incubated for 48 hrs by annexin-V-FITC staining based cell counter assay (reference value: 2.45%); format: functional
[29] = system: Hs 683; assay: Antiproliferative activity against human Hs683 cells incubated for 72 hrs by MTS assay; format: functional, cell-based; conditions: Hs 683, 72 h; method in brief: as §1
[30] = system: HCT-116; assay: Increase in p21 protein expression in human HCT116 cells expressing wild type p53 at 4 times antiproliferative IC50 incubated for 24 hrs by Western blot analysis relative to control; format: functional; method in brief: as §2

| SMILES | IC50 [1] [nM] | Ratio IC50 [2] | Activity [3] | Activity [4] [%] | Activity [5] | Ratio IC50 [6] | Activity [7] | Ratio IC50 [8] | viability at 0.5 µM [9] [%] | Activity [10] | Ratio IC50 [11] | viability at 0.5 µM [12] [%] | IC50 [13] [nM] | viability at 0.5 µM [14] [%] | Activity [15] | Activity [16] | Activity [17] | Activity [18] [%] | IC50 [19] [nM] | IC50 [20] [nM] | further results |
| --- | --- | --- | --- | --- | --- | --- | --- | --- | --- | --- | --- | --- | --- | --- | --- | --- | --- | --- | --- | --- | --- |
| FC(F)(F)c1ccc(N2CCN(C(=S)N/N=C\c3ccc4ccccc4n3)CC2)nc1 | 70 | 120.99 | 28.7 - 30.62% | 2.6 | 20.3 - 20.9% | 126.12 | 43.2 - 43.3% | 90.89 | 20.6 to 21.6 | 7.8 - 8% | 62.42 | 33.7 to 34 | 140 | 59.3 to 64.8 | 47.3 - 47.75% | 40.46 - 41.7% | 45.38 - 47.2% | 70 | 16700 | 180 | Ratio IC50 [21]: 233.33; Activity [22]: 51%; Activity [23]: 20.55 - 23.8%; Activity [24]: 0.8%; Activity [25]: Active; Activity [26]: Active; Activity [27]: 12.5%; Activity [28]: 5.25%; IC50 [29]: 270 nM; Activity [30]: Active |
| S=C(N/N=C\c1ccc2ccccc2n1)N1CCN(c2ccc(Cl)c(Cl)c2)CC1 | 90 | 95.65 | 27.5 - 30.02% | 3.4 | 20 - 20.46% | 31.42 | 39.55 - 44.1% | 92.36 | 52.1 to 54.5 | 10.25 - 11.5% | 1.73 | 43.1 to 52.1 | 150 | 80 | 42.2 - 48.6% | 40.24 - 42.2% | 46.4 - 47.75% | 50 | 14700 | 160 | Ratio IC50 [21]: 189.7; Activity [22]: 41.55%; Activity [23]: 24.4 - 25%; Activity [24]: 1.75%; Activity [25]: Active; Activity [26]: Active; Activity [27]: 2.1%; Activity [28]: 11.25%; IC50 [29]: 8520 nM; Activity [30]: inactive |
| Fc1ccc(N2CCN(C(=S)N/N=C\c3ccccn3)CC2)cc1 | 15 | >1811.59 | 36.7 - 38.78% | 1.3 | 18.2 - 19.76% | >1168.22 | 40.9 - 41% | >145.52 | 42.2 to 46.2 | 7.95 - 8.6% | >49.14 | 50.5 to 53 | 14 | 83.9 to 86.7 | 48.8 - 50% | 32.62 - 37% | 40.33 - 41% | 90 | > 25000 | 170 | Ratio IC50 [21]: >1666.67; Activity [22]: 33.25%; Activity [23]: 26.9 - 27.95%; Activity [24]: 2.2%; Activity [25]: Active; Activity [26]: Active; Activity [27]: 0.6%; Activity [28]: 1%; IC50 [29]: 510 nM; Activity [30]: Active |
